# Reference: ChEMBL document CHEMBL1122306, “2-(Hydroxyphenyl)indoles: a new class of mammary tumor inhibiting compounds” (1983)
# Key:
# Rattus norvegicus [1] = assay: Partial remission in DMBA-induced hormone dependent mammary carcinoma tumor bearing rats at 2 mg/kg in 9 animals; assay type: functional
# Summary of the method: (§1)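 Sprague-Dawley rats bearing established DMBA-induced mammary carcinomas that arose 5–10 weeks after DMBA. Dosed sc as one daily dose Monday to Thursday and a double dose on Friday. Controls got vehicle alone. Tumor area was followed over treatment.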
# [2] = biological target: T1, Estrogen receptor (Mus musculus) (UniProt O08537+P19785); assay: Anti-estrogenic activity in mouse uterotrophic assay at 625 ug as uterus dry weight (mg)/body weight (g) *100; assay type: functional, tissue-based
# T1 sequence (O08537 whole entry, looked up): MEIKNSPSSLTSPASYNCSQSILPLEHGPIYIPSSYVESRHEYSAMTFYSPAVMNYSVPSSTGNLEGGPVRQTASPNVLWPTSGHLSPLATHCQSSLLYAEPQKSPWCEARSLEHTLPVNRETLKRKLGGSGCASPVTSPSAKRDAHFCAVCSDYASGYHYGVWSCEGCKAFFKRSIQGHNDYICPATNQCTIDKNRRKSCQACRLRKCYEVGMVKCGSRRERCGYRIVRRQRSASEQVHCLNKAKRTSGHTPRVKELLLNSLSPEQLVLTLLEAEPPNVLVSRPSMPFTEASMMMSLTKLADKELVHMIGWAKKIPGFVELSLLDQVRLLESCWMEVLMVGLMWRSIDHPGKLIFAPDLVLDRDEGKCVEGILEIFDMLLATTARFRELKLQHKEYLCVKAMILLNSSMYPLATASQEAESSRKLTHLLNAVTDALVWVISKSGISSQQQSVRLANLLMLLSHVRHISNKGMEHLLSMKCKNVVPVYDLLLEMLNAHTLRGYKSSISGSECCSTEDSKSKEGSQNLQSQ
# T1 sequence (P19785 whole entry, looked up): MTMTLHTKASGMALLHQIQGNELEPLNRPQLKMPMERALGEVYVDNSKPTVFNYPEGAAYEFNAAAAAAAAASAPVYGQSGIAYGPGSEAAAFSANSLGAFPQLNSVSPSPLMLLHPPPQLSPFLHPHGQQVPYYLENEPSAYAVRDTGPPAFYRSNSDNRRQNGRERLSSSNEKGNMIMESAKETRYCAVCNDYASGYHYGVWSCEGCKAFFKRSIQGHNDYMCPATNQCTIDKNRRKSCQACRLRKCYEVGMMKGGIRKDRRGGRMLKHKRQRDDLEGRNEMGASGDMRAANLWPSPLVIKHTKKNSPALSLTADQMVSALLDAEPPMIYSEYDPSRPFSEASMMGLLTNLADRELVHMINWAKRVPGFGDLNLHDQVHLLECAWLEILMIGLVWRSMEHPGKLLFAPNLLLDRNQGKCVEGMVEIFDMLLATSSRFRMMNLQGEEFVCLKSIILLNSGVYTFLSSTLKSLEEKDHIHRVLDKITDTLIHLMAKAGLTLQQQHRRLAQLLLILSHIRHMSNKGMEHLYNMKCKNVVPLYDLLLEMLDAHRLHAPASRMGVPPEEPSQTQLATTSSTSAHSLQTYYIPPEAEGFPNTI
# Summary of the method: (§2)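 Mice dosed sc on 3 consecutive days (dose per animal), together with […] estrone per animal per day. Uterus dry weight (mg)/body weight (g) × 100 was taken 24 h after the last injection, as mean ± SD of 10 animals. Significance by Wilcoxon–Mann–Whitney U test.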
# [3] = biological target: T1, Estrogen receptor (Mus musculus); assay: Percent inhibition in anti-uterotrophic assay in mice at 25 ug; assay type: functional; summary of the method: as §2
# MDA-MB-231 [4] = assay: Inhibition of [3H]thymidine incorporation into hormone independent MDA-MB 231 human breast cancer cells at 1x10E-5 M; assay type: functional
# Summary of the method: (§3)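 MDA-MB 231 cells grown in McCoy 5a with 10% newborn calf serum and gentamycin. Replicate plates were switched to 5% serum 1 h before the run. Compounds were added in Me2SO (final 0.1%). Read-out was [3H]thymidine incorporation into TCA-precipitable material.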
# [5] = biological target: T1, Estrogen receptor (Mus musculus); assay: Estrogenic activity in mouse uterotrophic assay at 5 ug as uterus dry weight (mg)/body weight (g) *100; assay type: functional, tissue-based
# Summary of the method: (§4)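 Mouse uterotrophic test with the compound alone given sc on 3 consecutive days (dose per animal). Uterus dry weight (mg)/body weight (g) × 100 was measured 24 h after the last injection, as mean ± SD of 10 animals. Significance by Wilcoxon–Mann–Whitney U test.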
# [6] = biological target: T1, Estrogen receptor (Mus musculus); assay: Estrogenic activity in mouse uterotrophic assay at 25 ug as uterus dry weight (mg)/body weight (g) *100; assay type: functional, tissue-based; summary of the method: as §4
# MDA-MB-231 [7] = assay: Inhibition of [3H]thymidine incorporation into hormone independent MDA-MB 231 human breast cancer cells at 1*10^-5 M; assay type: functional; summary of the method: as §3
# MDA-MB-231 [8] = assay: (§5) Inhibition of [3H]thymidine incorporation into hormone independent MDA-MB 231 human breast cancer cells at 1x10E-6M; assay type: functional; summary of the method: as §3
# Rattus norvegicus [9] = assay: New tumor development in DMBA-induced hormone dependent mammary carcinoma in rats at 6 mg/kg; assay type: functional; summary of the method: as §1
# [10] = biological target: T1, Estrogen receptor (Mus musculus); assay: Percent inhibition in anti-uterotrophic assay in mice at 625 ug; assay type: functional; summary of the method: as §2
# Rattus norvegicus [11] = assay: Percent complete remission of DMBA-induced hormone dependent mammary carcinoma in rats at 2 mg/kg in 9 animals; assay type: functional; summary of the method: as §1
# [12] = biological target: T1, Estrogen receptor (Mus musculus); assay: Percent inhibition in anti-uterotrophic assay in mice at 125 ug; assay type: functional; summary of the method: as §2
# Rattus norvegicus [13] = assay: Initial DMBA-induced hormone dependent mammary carcinoma tumors in rats at 6 mg/kg; assay type: functional; summary of the method: as §1
# [14] = biological target: T1, Estrogen receptor (Mus musculus); assay: Estrogenic activity in mouse uterotrophic assay at 125 ug as uterus dry weight (mg)/body weight (g) *100; assay type: functional, tissue-based; summary of the method: as §4
# Rattus norvegicus [15] = assay: Static unchanged DMBA-induced hormone dependent mammary carcinoma tumors in rats at 2 mg/kg in 9 animals; assay type: functional; summary of the method: as §1
# MDA-MB-231 [16] = assay: as §5; assay type: functional; summary of the method: as §3; remark: listed apart in the source
# MDA-MB-231 [17] = assay: Growth inhibition of hormone independent MDA-MB 231 human breast cancer cells at 1x10E-5 M
# [18] = biological target: T1, Estrogen receptor (Mus musculus); assay: Anti-estrogenic activity in mouse uterotrophic assay at 25 ug as uterus dry weight (mg)/body weight (g) *100; assay type: functional, tissue-based; summary of the method: as §2
# [19] = biological target: T1, Estrogen receptor (Mus musculus); assay: Estrogenic activity in mouse uterotrophic assay at 625 ug as uterus dry weight (mg)/body weight (g) *100; assay type: functional, tissue-based; summary of the method: as §4
# Rattus norvegicus [20] = assay: Progressive DMBA-induced hormone dependent mammary carcinoma tumors in rats at 2 mg/kg in 9 animals; assay type: functional; summary of the method: as §1
# [21] = biological target: T1, Estrogen receptor (Mus musculus); assay: Anti-estrogenic activity in mouse uterotrophic assay at 5 ug as uterus dry weight (mg)/body weight (g) *100; assay type: functional, tissue-based; summary of the method: as §2
# [22] = biological target: T1, Estrogen receptor (Mus musculus); assay: Anti-estrogenic activity in mouse uterotrophic assay at 1 ug as uterus dry weight (mg)/body weight (g) *100; assay type: functional, tissue-based; summary of the method: as §2
# [23] = biological target: T1, Estrogen receptor (Mus musculus); assay: Percent inhibition in anti-uterotrophic assay in mice at 1 ug; assay type: functional; summary of the method: as §2
# [24] = biological target: T1, Estrogen receptor (Mus musculus); assay: Estrogenic activity in mouse uterotrophic assay at 1 ug as uterus dry weight (mg)/body weight (g) *100; assay type: functional, tissue-based; summary of the method: as §4
# Rattus norvegicus [25] = assay: Change in tumor area DMBA-induced hormone dependent mammary carcinoma tumor bearing rats at 2 mg/kg after 7 day therapy in 9 animals; assay type: functional; conditions: in the assay text read “28 day” for “7 day”; summary of the method: as §1
# [26] = biological target: T1, Estrogen receptor (Mus musculus); assay: Percent inhibition in anti-uterotrophic assay in mice at 5 ug; assay type: functional; summary of the method: as §2
# [27] = biological target: T1, Estrogen receptor (Mus musculus); assay: Anti-estrogenic activity in mouse uterotrophic assay at 125 ug as uterus dry weight (mg)/body weight (g) *100; assay type: functional, tissue-based; summary of the method: as §2
# Rattus norvegicus [28] = assay: Change in body weight of DMBA-induced hormone dependent mammary carcinoma tumor bearing rats at 2 mg/kg after 7 day therapy in 9 animals; assay type: functional
# Rattus norvegicus [29] = assay: Change in tumor area DMBA-induced hormone dependent mammary carcinoma tumor bearing rats at 2 mg/kg after 28 day therapy in 9 animals
smiles,measurement,setting,value
Cn1c(-c2c(Cl)cc(O)cc2Cl)cc2c(Cl)cc(O)cc21,Partial remission,Rattus norvegicus [1],28%
same,Effect,[2],39.6
same,inhibition,[3],14%
same,Cell no./dish x10E3,MDA-MB-231 [4],2.2 cpm/dish x10E3
same,Cell no./dish x10E5,MDA-MB-231 [4],4.12
same,Effect,[5],18.2
same,Effect,[6],26
same,T/C,MDA-MB-231 [7],5%
same,Cell no./dish x10E3,MDA-MB-231 [8],36.4 cpm/dish x10E3
same,Cell no./dish x10E5,MDA-MB-231 [8],10.12
same,T/C,MDA-MB-231 [8],95%
same,New tumors,Rattus norvegicus [9],24
same,inhibition,[10],24%
same,Complete remission,Rattus norvegicus [11],19%
same,inhibition,[12],30%
same,No. of tumors,Rattus norvegicus [13],19
same,Effect,[14],34.4
same,Static remission,Rattus norvegicus [15],25%
same,T/C,MDA-MB-231 [16],88%
same,T/C,MDA-MB-231 [17],38%
same,Effect,[18],42.7
same,Effect,[19],40.1
same,Progressive tumors,Rattus norvegicus [20],28%
same,Effect,[21],45.4
same,Effect,[22],48.5
same,inhibition,[23],-6%
same,Effect,[24],16
same,Change,Rattus norvegicus [25],24%
same,inhibition,[26],5%
same,Effect,[27],37.7
same,Change,Rattus norvegicus [28],-2%
CCCn1c(-c2c(Cl)cc(O)cc2Cl)cc2c(Cl)cc(O)cc21,Partial remission,Rattus norvegicus [1],19%
same,New tumors,Rattus norvegicus [9],9
same,Change,Rattus norvegicus [29],57%
same,Complete remission,Rattus norvegicus [11],8%
same,No. of tumors,Rattus norvegicus [13],17
same,Static remission,Rattus norvegicus [15],50%
same,Progressive tumors,Rattus norvegicus [20],23%
same,Change,Rattus norvegicus [28],0%
